Several values for one entry are separate records, joined by “and”; a condition that tells them apart may be missing. Equal values may be shown once.
System: Fibroblast
Experiment: Multiplex assay against human fibroblast
Format: toxicity, cell-based
Conditions: 10 µM, compound concentration 10 uM
How it was run: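 With compound added, live cells were imaged on a CQ1 microscope at 37°C and 5% CO2; staining with Hoechst33342, BioTracker Green Microtubule Cytoskeleton Dye, MitoTracker Red and Annexin V Alexa Fluor 680 had been done at seeding. The CellPathfinder machine-learning gating scheme split cells into Hoechst high-intensity objects or normal cells, normal cells into healthy, pyknosed or fragmented nuclei, and pyknosed cells into mitotic or apoptotic. The tubulin, mitochondrial-mass and membrane-permeability phenotypes are per cents of healthy-nucleus cells.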

Compound: C#Cc1cccc(Nc2ncnc3cc(OCCOC)c(OCCOC)cc23)c1 [ERLOTINIB]
- Population Apoptotic (%) (12 h, replicate 1): 59% and 66%
- Population Fragmented Nuclei (%) (12 h, replicate 1): 22% and 24% and 20%
- Population Healthy Nuclei (%) (12 h, replicate 1): 35% and 58% and 62%
- Population Hoechst High Intensity Objects (%) (12 h, replicate 1): 10% and 11% and 15%
- Population Mitotic Cells (%) (12 h, replicate 1): 40% and 33% and 29%
- Population Normal (%) (12 h, replicate 1): 89% and 88% and 84%
- Population Pyknosed Nuclei (%) (12 h, replicate 1): 41% and 16%
- Total Cell Count (12 h, replicate 1): 125 and 263 and 267
- Population Membrane Permeable-Phenotype (%) (12 h, replicate 2): 10% and 9% and 13%
- Population Normal (%) (12 h, replicate 2): 57% and 66% and 91%
- Population Apoptotic (%) (24 h, replicate 1): 60% and 66%
- Population Fragmented Nuclei (%) (24 h, replicate 1): 23% and 27% and 21%
- Population Healthy Nuclei (%) (24 h, replicate 1): 46% and 52% and 60%
- Population Hoechst High Intensity Objects (%) (24 h, replicate 1): 22% and 12% and 19%
- Population Mitotic Cells (%) (24 h, replicate 1): 40% and 39% and 33%
- Population Normal (%) (24 h, replicate 1): 77% and 87% and 80%
- Population Pyknosed Nuclei (%) (24 h, replicate 1): 30% and 19% and 18%
- Total Cell Count (24 h, replicate 1): 127 and 268 and 287
- Population Apoptotic (%) (24 h, replicate 2): 100% and 57% and 75%
- Population Hoechst High Intensity Objects (%) (24 h, replicate 2): 28% and 38%
- Population Normal (%) (24 h, replicate 2): 71% and 61%
- Population Pyknosed Nuclei (%) (24 h, replicate 2): 10% and 16%
- Population Apoptotic (%) (48 h, replicate 1): 87%
- Population Fragmented Nuclei (%) (48 h, replicate 1): 41%
- Population Healthy Nuclei (%) (48 h, replicate 1): 41%
- Population Hoechst High Intensity Objects (%) (48 h, replicate 1): 16%
- Population Membrane Permeable-Phenotype (%) (48 h, replicate 1): 23%
- Population Mitochondria Different-Phenotype (%) (48 h, replicate 1): 33%
- Population Mitotic Cells (%) (48 h, replicate 1): 12%
- Population Normal (%) (48 h, replicate 1): 83%
- Population Pyknosed Nuclei (%) (48 h, replicate 1): 17%
- Population Tubulin-Different-Phenotype (%) (48 h, replicate 1): 89%
- Total Cell Count (48 h, replicate 1): 113
- Population Apoptotic (%) (48 h, replicate 2): 50%
- Population Fragmented Nuclei (%) (48 h, replicate 2): 28%
- Population Healthy Nuclei (%) (48 h, replicate 2): 62%
- Population Hoechst High Intensity Objects (%) (48 h, replicate 2): 23%
- Population Membrane Permeable-Phenotype (%) (48 h, replicate 2): 19%
- Population Mitochondria Different-Phenotype (%) (48 h, replicate 2): 19%
- Population Mitotic Cells (%) (48 h, replicate 2): 50%
- Population Normal (%) (48 h, replicate 2): 76%
- Population Pyknosed Nuclei (%) (48 h, replicate 2): 9%
- Population Tubulin-Different-Phenotype (%) (48 h, replicate 2): 95%
- Total Cell Count (48 h, replicate 2): 86

From ChEMBL document CHEMBL4689842, “EUbOPEN Chemogenomics Library wave 1” (2021)
